Experimental data from ChEMBL document CHEMBL3734668, “Evaluation of small molecule SecA inhibitors against methicillin-resistant Staphylococcus aureus” (Bioorg Med Chem, 2015).
Values after ≈ are worked out from the molar mass of the structure shown. Active and inactive are the calls of the source. No cut-off for these calls is given here.

Tests used:
Staphylococcus aureus [1] = test: Bacteriostatic activity against Staphylococcus aureus N315 after 24 hrs; format: functional; details: N315, 24 h
In short: (§1)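 Broth microdilution MIC per CLSI guidance in LB, 37 °C, shaking 250 rpm, 24 hr; run in triplicate in three separate experiments. MIC taken as lowest inhibitor concentration with no growth. Compounds from DMSO stocks; untreated controls carry equal DMSO.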

Staphylococcus aureus [2] = test: Potency index, ratio of MIC for polymyxin B to MIC for test compound against Methicillin resistant Staphylococcus aureus; format: functional
[3] = target: T1, Protein translocase subunit SecA 1 (Staphylococcus aureus (strain NCTC 8325), UniProt O06446); test: Inhibition of Staphylococcus aureus ATCC 35556 SecA1 liposomal ion channel activity in Xenopus laevis oocytes incubated for 3 hrs measured by recording ion current for 1 min; format: cell-based
T1 sequence (O06446 whole entry): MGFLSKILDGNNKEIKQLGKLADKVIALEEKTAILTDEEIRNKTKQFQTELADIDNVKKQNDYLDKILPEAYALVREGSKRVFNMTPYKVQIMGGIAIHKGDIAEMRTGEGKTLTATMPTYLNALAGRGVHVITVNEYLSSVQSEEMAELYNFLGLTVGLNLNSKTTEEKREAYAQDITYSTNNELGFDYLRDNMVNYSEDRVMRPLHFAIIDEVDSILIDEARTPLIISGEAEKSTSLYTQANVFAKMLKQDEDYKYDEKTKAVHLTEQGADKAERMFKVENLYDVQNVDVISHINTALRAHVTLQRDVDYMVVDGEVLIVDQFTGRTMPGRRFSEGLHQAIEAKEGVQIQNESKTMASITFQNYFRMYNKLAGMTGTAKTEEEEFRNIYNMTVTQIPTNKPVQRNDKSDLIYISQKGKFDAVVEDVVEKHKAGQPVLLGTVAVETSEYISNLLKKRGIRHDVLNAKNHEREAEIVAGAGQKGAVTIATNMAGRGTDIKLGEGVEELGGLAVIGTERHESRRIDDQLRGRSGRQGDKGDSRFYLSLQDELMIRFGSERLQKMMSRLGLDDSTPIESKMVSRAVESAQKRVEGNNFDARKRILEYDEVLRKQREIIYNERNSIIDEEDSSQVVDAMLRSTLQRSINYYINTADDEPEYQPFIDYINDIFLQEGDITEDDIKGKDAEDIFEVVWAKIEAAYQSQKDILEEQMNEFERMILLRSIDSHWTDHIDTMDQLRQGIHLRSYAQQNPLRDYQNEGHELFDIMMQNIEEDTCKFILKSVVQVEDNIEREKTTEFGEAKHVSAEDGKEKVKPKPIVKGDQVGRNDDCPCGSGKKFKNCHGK
In short: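 Xenopus laevis oocytes injected at animal pole with 50 nl containing 120 ng liposomes, 120 ng SaSecA1, 14 ng proOmpA, 2 mM ATP, 1 mM Mg(OAc)2 plus varying inhibitor. Incubated 3 hr at 23 °C, then ion current recorded continuously 1 min.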

Staphylococcus aureus [4] = test: Bactericidal activity against Methicillin resistant Staphylococcus aureus Mu50 assessed as CFU reduction at 30 uM for 1 hr; format: functional
In short: (§2)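 Log-phase Mu50 cultures (OD600 ≈ 0.5) mixed with a range of inhibitor concentrations, shaken 1,000 rpm at 37 °C for 1 hr under normal room light. Cultures then serially diluted in LB, plated on LB agar and incubated overnight at 37 °C. Activity expressed as reduction in CFU relative to untreated control containing matching DMSO.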

Staphylococcus aureus [5] = test: Potency index, ratio of MIC for kanamycin to MIC for test compound against Methicillin resistant Staphylococcus aureus; format: functional
Staphylococcus aureus [6] = test: Bacteriostatic activity against Staphylococcus aureus K2068 overexpressing MepA; format: functional; in short: as §1
Staphylococcus aureus [7] = test: Reduction in extracellular protein in Staphylococcus aureus Mu50 supernatant at 10 uM measured within 15 hrs; format: functional, organism-based
In short: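 Mu50 grown in LB at 37 °C; inhibitor added at mid-log phase (OD600 ≈ 2.6). Culture sampled at various times, supernatant separated by centrifugation and passed through 0.45 μm filter. Secreted α-hemolysin, TSST-1 and enterotoxin B detected by Western blot with specific antibodies.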

[8] = target: T2, Protein translocase subunit SecA 1 (Staphylococcus aureus (strain NCTC 8325)) (UniProt O06446); test: Non-competitive inhibition of Staphylococcus aureus ATCC 35556 SecA1 liposomal ATPase activity in Xenopus laevis oocytes incubated for 3 hrs measured by Lineweaver-Burk plot analysis; format: cell-based
T2 sequence (whole entry): T1 sequence (O06446 whole entry)
In short: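 SaSecA1-liposome plus proOmpA co-injected into Xenopus oocytes at varying ATP and inhibitor concentrations, incubated 3 hr at 23 °C, ion current recorded 1 min; n = 9-10. Inhibition mode assessed across ATP levels.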

Staphylococcus aureus [9] = test: Potency index, ratio of MIC for rifampicin to MIC for test compound against Methicillin resistant Staphylococcus aureus; format: functional
Staphylococcus aureus [10] = test: Bactericidal activity against Methicillin resistant Staphylococcus aureus Mu50 assessed as CFU reduction for 1 hr; format: functional, organism-based; in short: as §2
Staphylococcus aureus [11] = test: Bacteriostatic activity against Staphylococcus aureus Mu3 after 24 hrs; format: functional; details: Mu3, 24 h; in short: as §1
Staphylococcus aureus [12] = test: Bacteriostatic activity against Staphylococcus aureus K2361 overexpressing NorA; format: functional; in short: as §1
Staphylococcus aureus [13] = test: Bactericidal activity against Methicillin sensitive Staphylococcus aureus ATCC 6538 assessed as CFU reduction at 30 uM for 1 hr; format: functional
In short: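 Log-phase LB cultures (OD600 ≈ 0.5) mixed with a range of inhibitor concentrations, shaken at 1,000 rpm, 37 °C, 1 hr, under normal room light. Cultures serially diluted in LB, plated on LB agar, incubated overnight at 37 °C. CFU counted; bactericidal effect taken as CFU reduction versus untreated control.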

Staphylococcus aureus [14] = test: Potency index, ratio of MIC for erythromycin to MIC for test compound against Methicillin resistant Staphylococcus aureus; format: functional
[15] = target: T2, Protein translocase subunit SecA 1 (Staphylococcus aureus (strain NCTC 8325)); test: Inhibition of Staphylococcus aureus SecA1 assessed as reduction in secretion of alpha-hemolysin at 10 uM by Western blot analysis
In short: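 S. aureus Mu50 grown in LB at 37 °C; inhibitor added at mid-log phase and cultures sampled at several time points. Supernatants separated by centrifugation, filtered 0.45 μm, and probed by Western blot with antibodies to α-hemolysin, TSST-1 or enterotoxin B.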

Staphylococcus aureus [16] = test: Potency index, ratio of MIC for tetracycline to MIC for test compound against Methicillin resistant Staphylococcus aureus; format: functional
Staphylococcus aureus [17] = test: Bacteriostatic activity against MepA deficient Staphylococcus aureus K2908; format: functional; in short: as §1

## CCCCCCC1c2ccc(O)cc2Oc2cc(O)ccc21
Staphylococcus aureus [1]
  MIC: 4 µg/mL (≈ 13.4 µM)
Staphylococcus aureus [2]
  Ratio: 7
[3]
  IC50: 1000 nM
Staphylococcus aureus [4]
  Activity: >3 log10CFU/ml
Staphylococcus aureus [5]
  Ratio: 250
Staphylococcus aureus [6]
  MIC: 4 µg/mL (≈ 13.4 µM)
Staphylococcus aureus [7]
  Activity: Active
[8]
  inhibition: Active
Staphylococcus aureus [9]
  Ratio: 250
Staphylococcus aureus [10]
  Activity: Dose-dependent effect
Staphylococcus aureus [11]
  MIC: 4 µg/mL (≈ 13.4 µM)
Staphylococcus aureus [12]
  MIC: 4 µg/mL (≈ 13.4 µM)
Staphylococcus aureus [13]
  Activity: 2 log10CFU/ml
Staphylococcus aureus [14]
  Ratio: 250
[15]
  inhibition: Active
Staphylococcus aureus [16]
  Ratio: 7
Staphylococcus aureus [17]
  MIC: 4 µg/mL (≈ 13.4 µM)
